# From ChEMBL document CHEMBL3045526, “Tailoring the structure of aminobisphosphonates to target plant P5C reductase” (J Agric Food Chem, 2008)
# Active and inactive are the calls of the source. The calls are words filed in the database; no cut-off is given here.
# Columns and labels:
# [1] = biological target: T1, Pyrroline-5-carboxylate reductase (Arabidopsis thaliana, UniProt P54904); assay: Inhibition of Arabidopsis thaliana P5C assessed as reduction in NADH oxidation incubated at 35 degC up to 10 min
# T1 sequence (P54904 whole entry): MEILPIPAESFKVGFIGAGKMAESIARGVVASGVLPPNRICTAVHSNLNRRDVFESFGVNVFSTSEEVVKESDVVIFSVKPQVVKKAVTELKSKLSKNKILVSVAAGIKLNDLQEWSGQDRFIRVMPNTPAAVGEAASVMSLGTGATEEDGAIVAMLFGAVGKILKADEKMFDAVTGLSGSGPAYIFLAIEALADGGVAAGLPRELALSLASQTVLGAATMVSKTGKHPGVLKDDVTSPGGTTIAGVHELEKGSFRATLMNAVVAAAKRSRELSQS
# Summary of the method: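 P5C reductase partially purified from stationary-phase A. thaliana cultured cells. Forward reaction run in 100 mM Tris-HCl pH 8.0, 0.1 mM MgCl2, 2 mM DL-P5C, 0.25 mM NADH, with 0.15–0.20 nkat enzyme. A340 followed at 35 °C for up to 10 min against P5C-free blanks. Inhibitor final 5 µM–5 mM (pH 7.5–8.0), triplicate. IC50 by linear regression of % activity vs log concentration.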
# Arabidopsis thaliana [2] = assay: Growth inhibition of Arabidopsis thaliana suspension cultured cells assessed as reduction in dry weight increase at 0.2 mM measured 8 days after compound incubation in presence of exogenously supplied 2 mM proline; type: functional
# Summary of the method: (§1)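 A. thaliana Columbia suspension cells (MS medium, 0.3% sucrose, 2,4-D and BAP 0.5 mg L-1 each; 24 °C, 100 rpm, dim light). Flasks inoculated at 3.2–3.5 mg mL-1 dry weight. Inhibitor (pH 6.0) plus filter-sterilized amino acids added together at 4.0 mg mL-1. Dry weight increase after 8 days (oven, 90 °C, 48 h) given as % of untreated control. Four replicates.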
# Arabidopsis thaliana [3] = assay: Growth inhibition of Arabidopsis thaliana suspension cultured cells assessed as reduction in dry weight increase at 0.2 mM measured 8 days after compound incubation in presence of exogenously supplied 10 mM glutamine; type: functional; summary of the method: as §1
# Arabidopsis thaliana [4] = assay: Growth inhibition of Arabidopsis thaliana suspension cultured cells assessed as reduction in dry weight increase at 0.2 mM measured 8 days after compound incubation in presence of exogenously supplied 10 mM glutamine and 2 mM proline; type: functional; summary of the method: as §1
# Arabidopsis thaliana [5] = assay: Growth inhibition of Arabidopsis thaliana suspension cultured cells assessed as reduction in dry weight increase measured 8 days after compound incubation; type: functional
# Summary of the method: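 Same A. thaliana Columbia suspension cultures, inoculated at 3.2–3.5 mg mL-1 dry weight. Filter-sterilized compounds (pH 6.0 with KOH) added at increasing concentrations once density reached 4.0 mg mL-1. After 8 days, when controls reached early stationary phase, cells were vacuum-filtered and oven-dried (90 °C, 48 h). Dry weight increase given as % of control; 50% growth-reduction concentration derived.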
Compound,IC50 [1] [mM],growth inhibition (GI) (Arabidopsis thaliana [5]),further results
"Cc1cc(C)cc(NC(P(=O)(O)O)P(=O)(O)O)c1 [3,5-DIMETHYLPHENYLAMINOMETHYLENEBISPHOSPHONIC ACID]",1.07,,
"O=P(O)(O)C(Nc1cc(Cl)cc(Cl)c1)P(=O)(O)O [(3,5-DICHLOROPHENYLAMINO)METHYLENEDIPHOSPHONIC ACID]",,,growth inhibition (GI) (Arabidopsis thaliana [2]): Active; growth inhibition (GI) (Arabidopsis thaliana [3]): Active; growth inhibition (GI) (Arabidopsis thaliana [4]): inactive; GI50 (Arabidopsis thaliana [5]; 192 h): 0.24 mM
O=P(O)(O)C(N1CCCCCCC1)P(=O)(O)O [N-(HEPTAMETHYLENEIMINO)METHYLENEBISPHOSPHONIC ACID],533,,
"O=P(O)(O)C(Nc1cccc(Cl)c1Cl)P(=O)(O)O [2,3-DICHLOROPHENYLAMINOMETHYLENEBISPHOSPHONIC ACID]",,Active,
"O=P(O)(O)C(Nc1c(Cl)cccc1Cl)P(=O)(O)O [2,6-DICHLOROPHENYLAMINOMETHYLENEBISPHOSPHONIC ACID]",,Active,
O=P(O)(O)C(N1CCCCCC1)P(=O)(O)O [N-(HEXAMETHYLENEIMINO)METHYLENEBISPHOSPHONIC ACID],74.4,,
